Reference: ChEMBL document CHEMBL1157379, “Transcriptional response of Candida parapsilosis following exposure to farnesol” (2007)
Calls of active or inactive are those of the source. No cut-off for these calls is given here.

Assays:
Candida parapsilosis [1] = experiment: Increase in POT1 gene expression in Candida parapsilosis CLIB214 at 50 uM after 2 hrs by microarray based transcriptional profiling relative to control; assay type: functional
Method in brief: (§1)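 Strain grown overnight in YPD at 30°C, diluted to A600 0.2 in YPD at 30°C; farnesol (40 mM methanol stock) added at 4 h (A600 0.8), final 50 μM; methanol-only control. Cells collected 2 h later for RNA. Labelled cDNA from 25 μg total RNA (Cy3/Cy5-dCTP) hybridized to 68-mer oligo arrays at 42°C ~16 h; six individual comparisons analysed statistically.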

Candida parapsilosis [2] = experiment: Antifungal activity against Candida parapsilosis CLIB214 assessed as growth inhibition in presence of 10% fetal calf serum at 30 degC; assay type: functional, organism-based
Method in brief: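 YPD cultures started at A600 0.2, supplemented with 10% (vol/vol) fetal calf serum, and grown at 30°C or 37°C. Farnesol added with the serum. Growth monitored by A600 or cell counting.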

Candida parapsilosis [3] = experiment: Decrease in CGD gene ortholog accession number orf19.2328 expression in Candida parapsilosis CLIB214 at 50 uM after 2 hrs by microarray based transcriptional profiling relative to control; assay type: functional
Method in brief: (§2)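 Cells in YPD at 30°C treated with 50 μM farnesol at 4 h, with a methanol control. RNA harvested 2 h later and kept only if 28S/18S ratio was 1.6–2.2 with no degradation. 25 μg total RNA oligo-dT primed and labeled with Cy3/Cy5-dCTP. Labeled cDNA hybridized about 16 h at 42°C to duplicate-spotted 68-mer oligo arrays. Six individual comparisons analyzed statistically.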

Candida parapsilosis [4] = experiment: Increase in CGD gene ortholog accession number orf19.7097 expression in Candida parapsilosis CLIB214 at 50 uM after 2 hrs by microarray based transcriptional profiling relative to control; assay type: functional
Method in brief: (§3)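 Strain CLIB214 grown overnight in YPD at 30°C, diluted to A600 0.2 in fresh YPD at 30°C. After 4 h (A600 0.8), farnesol (40 mM methanol stock) added to 50 μM final, or an equal methanol volume as control; cells harvested 2 h later. RNA was accepted only with a 28S/18S ratio of 1.6–2.2. Cy3/Cy5-dCTP-labelled cDNA was made from 25 μg total RNA. Hybridisation was to duplicate-spotted 68-mer oligo arrays (3,849 genes) at 42°C for about 16 h. Six individual comparisons.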

Candida parapsilosis [5] = experiment: Decrease in CGD gene ortholog accession number orf19.3704 expression in Candida parapsilosis CLIB214 at 50 uM after 2 hrs by microarray based transcriptional profiling relative to control; assay type: functional; method in brief: as §2
Candida parapsilosis [6] = experiment: Decrease in CGD gene ortholog accession number orf19.2697 expression in Candida parapsilosis CLIB214 at 50 uM after 2 hrs by microarray based transcriptional profiling relative to control; assay type: functional; method in brief: as §2
Candida parapsilosis [7] = experiment: Antifungal activity against Candida parapsilosis CLIB214 assessed as growth inhibition at 50 uM added after 4 hrs of bacterial growth measured after 4 hrs; assay type: functional; details: Lodderomyces parapsilosis, CLIB214, 4 h
Method in brief: (§4)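 Overnight YPD culture at 30°C diluted to A600 0.2 in YPD. Farnesol added to 50 μM final at 2, 4, 6 or 8 h of growth (A600 about 0.8 at 4 h, 2.3 at 6 h, 6 at 8 h). Growth compared with methanol controls by A600 or cell counts.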

Candida parapsilosis [8] = experiment: Decrease in STE23 gene expression in Candida parapsilosis CLIB214 at 50 uM after 2 hrs by microarray based transcriptional profiling relative to control; assay type: functional; method in brief: as §3
Candida parapsilosis [9] = experiment: Effect on GAD1 gene expression in Candida parapsilosis CLIB214 by microarray based transcriptional profiling; assay type: functional, organism-based; method in brief: as §3
Candida parapsilosis [10] = experiment: Reduction in ERG1 gene expression in Candida parapsilosis CLIB214 by RT-PCR; assay type: functional, organism-based
Method in brief: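 Cultures in YPD at 30°C, diluted to A600 0.2; 50 μM farnesol (final) or methanol added at 4 h, RNA harvested 2 h later. RT-PCR: 95°C hot start 1 min 30 s, then 26 cycles (95°C 40 s, 55°C 2 min, 72°C 3 min), final 72°C 5 min; each gene signal normalized to ACT1.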

Candida parapsilosis [11] = experiment: Increase in CGD gene ortholog accession number orf19.7235 expression in Candida parapsilosis CLIB214 at 50 uM after 2 hrs by microarray based transcriptional profiling relative to control; assay type: functional; method in brief: as §3
Candida parapsilosis [12] = experiment: Increase in CGD gene ortholog accession number orf19.1457 expression in Candida parapsilosis CLIB214 at 50 uM after 2 hrs by microarray based transcriptional profiling relative to control; assay type: functional; method in brief: as §3
Candida parapsilosis [13] = experiment: Decrease in CGD gene ortholog accession number orf19.409 expression in Candida parapsilosis CLIB214 at 50 uM after 2 hrs by microarray based transcriptional profiling relative to control; assay type: functional; method in brief: as §2
Candida parapsilosis [14] = experiment: Decrease in CGD gene ortholog accession number orf19.2308 expression in Candida parapsilosis CLIB214 at 50 uM after 2 hrs by microarray based transcriptional profiling relative to control; assay type: functional; method in brief: as §2
Candida parapsilosis [15] = experiment: Decrease in CGD gene ortholog accession number orf19.6281 expression in Candida parapsilosis CLIB214 at 50 uM after 2 hrs by microarray based transcriptional profiling relative to control; assay type: functional; method in brief: as §2
Candida parapsilosis [16] = experiment: Antifungal activity against Candida parapsilosis CLIB214 assessed as reduction of biofilm formation at 100 uM added 4 hrs after […] growth by crystal violet assay; assay type: functional; design: scale not given: the % may be the effect or the level left
Method in brief: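 Cells grown overnight in YNB, diluted to A600 1, and left to adhere 2 h at 37°C. Nonadherent cells washed off with PBS, then fresh YNB added and plates incubated 24 h at 37°C. Biofilms stained with 0.1% crystal violet for 15 min at 30°C, destained 4 h in 33% acetic acid, and read at A570.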

Candida parapsilosis [17] = experiment: Increase in CGD gene ortholog accession number orf19.966 expression in Candida parapsilosis CLIB214 at 50 uM after 2 hrs by microarray based transcriptional profiling relative to control; assay type: functional; method in brief: as §1
Candida parapsilosis [18] = experiment: Decrease in CGD gene ortholog accession number orf19.5212 expression in Candida parapsilosis CLIB214 at 50 uM after 2 hrs by microarray based transcriptional profiling relative to control; assay type: functional; method in brief: as §2
Candida parapsilosis [19] = experiment: Increase in TEF1 gene expression in Candida parapsilosis CLIB214 at 50 uM after 2 hrs by microarray based transcriptional profiling relative to control; assay type: functional; method in brief: as §1
Candida parapsilosis [20] = experiment: Decrease in CGD gene ortholog accession number orf19.5877 expression in Candida parapsilosis CLIB214 at 50 uM after 2 hrs by microarray based transcriptional profiling relative to control; assay type: functional; method in brief: as §2
Candida parapsilosis [21] = experiment: Antifungal activity against Candida parapsilosis CLIB214 assessed as growth inhibition at 50 uM added after 2 hrs of bacterial growth measured after 4 hrs; assay type: functional; details: Lodderomyces parapsilosis; method in brief: as §4
Candida parapsilosis [22] = experiment: Antifungal activity against Candida parapsilosis CLIB214 assessed as growth inhibition at 10 to 20 uM added 4 hrs after […] growth; assay type: functional, organism-based
Candida parapsilosis [23] = experiment: Increase in CGD gene ortholog accession number orf19.7353 expression in Candida parapsilosis CLIB214 at 50 uM after 2 hrs by microarray based transcriptional profiling relative to control; assay type: functional; method in brief: as §3
Candida parapsilosis [24] = experiment: Increase in CGD gene ortholog accession number orf19.7270 expression in Candida parapsilosis CLIB214 at 50 uM after 2 hrs by microarray based transcriptional profiling relative to control; assay type: functional; method in brief: as §3

CC(C)=CCC/C(C)=C/CC/C(C)=C/CO [FARNESOL]
fold change (FC) (Candida parapsilosis [1]): 1.71 | Activity (Candida parapsilosis [2]): inactive | fold change (FC) (Candida parapsilosis [3]): 1.5 | fold change (FC) (Candida parapsilosis [4]): 1.86 | fold change (FC) (Candida parapsilosis [5]): 1.96 | fold change (FC) (Candida parapsilosis [6]): 1.81 | inhibition at 50 µM (Candida parapsilosis [7]): 83% | fold change (FC) (Candida parapsilosis [8]): 2.13 | Activity (Candida parapsilosis [9]): inactive | Activity (Candida parapsilosis [10]): Active | fold change (FC) (Candida parapsilosis [11]): 1.56 | fold change (FC) (Candida parapsilosis [12]): 1.55 | fold change (FC) (Candida parapsilosis [13]): 2.21 | fold change (FC) (Candida parapsilosis [14]): 1.7 | fold change (FC) (Candida parapsilosis [15]): 1.72 | Activity (Candida parapsilosis [16]): 30% | fold change (FC) (Candida parapsilosis [17]): 1.6 | fold change (FC) (Candida parapsilosis [18]): 2.33 | fold change (FC) (Candida parapsilosis [19]): 1.61 | fold change (FC) (Candida parapsilosis [20]): 3.22 | inhibition at 50 µM (Candida parapsilosis [21]): 71% | Activity (Candida parapsilosis [22]): inactive | fold change (FC) (Candida parapsilosis [23]): 2.14 | fold change (FC) (Candida parapsilosis [24]): 1.67
